Screens as filed in PubChem.
zVAD death inh: inhibitors of zVAD-triggered necroptosis, primary screen, L929 cells; L929 zVAD necroptosis rescue, ATP luminescence, 24 h; with zVAD 60 µM; viability rescue, % at 10 µM; hit rate 0.38% among 220,000;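 active means activation, scaled between plate controls, above about 75%, limit read from the data; inactive means activation under that limit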;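 further: 0% = zVAD with DMSO and 100% = DMSO alone without zVAD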
RBBP9 inh: human RBBP9 inhibitors, primary screen, biochemical, fluorescence polarization, FP-Rh probe, HTS; inhibition, % at 7.94 µM; hit rate 0.2% among 220,000; recombinant RBBP9; Serine hydrolase RBBP9 (Homo sapiens), O75884;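 active means inhibition above the campaign mean of all tested compounds plus 3 SD, cut at about 14% in these data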;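 further: plate controls were DMSO wells with RBBP9 for no effect and wells lacking RBBP9 protein for full effect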
Target sequence (O75884 whole entry, looked up): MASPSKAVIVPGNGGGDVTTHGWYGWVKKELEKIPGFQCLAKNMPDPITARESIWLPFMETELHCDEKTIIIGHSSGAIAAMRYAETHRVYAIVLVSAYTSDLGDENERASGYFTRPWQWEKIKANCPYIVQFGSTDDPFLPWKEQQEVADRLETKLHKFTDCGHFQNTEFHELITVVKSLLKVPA
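Assay system: recombinant human RBBP9; Reagent: Serine-hydrolase probe FP-Rh, 375 nM pre-mixing; Doses: 7.94 µM single dose, 0.794% DMSO; Incubation: 30 min then 45 min, 25 °C; Detection: fluorescence polarization (mP), excitation 525 nm, emission 598 nm; Evaluation: percent inhibition from mP, scaled between DMSO and no-protein wells.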
PfM18AAP inh: PfM18AAP inhibitors, malaria aminopeptidase, primary screen, biochemical, QFRET, recombinant enzyme; hit rate 1.2% among 290,000; inhibition, % at 7.35 µM; M18 aspartyl aminopeptidase (Plasmodium falciparum 3D7); H-Glu-NHMec fluorogenic cleavage;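 active means inhibition above the campaign mean inhibition over all tested compounds plus 3 SD, cut at about 28% in these data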;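 further: 0% = plate median of test compound wells and 100% = 2 mM ZnCl2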
TNF necrop inh: inhibitors of TNF-alpha triggered necroptosis, primary screen, cell-based, Jurkat FADD-/-, single concentration. Jurkat FADD-/- TNF necroptosis rescue, ATP luminescence, 24 h; 0 = TNF only, 100 = no-TNF cells. hit rate 0.068% among 220,000. AID 463075, 2010. activation (protection from cell death), % at 10 µM;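 active means activation, meaning protection from cell death, of at least 50% relative to plate controls; inactive means activation below 50%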;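 further: necroptosis triggered by 40 ng/mL TNF-alpha added together with compound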
p97 ATPase inh: inhibitors of human p97 ATPase, primary screen, biochemical; hit rate 0.42% among 220,000; inhibition, % at 8 µM; recombinant p97 ATPase, Kinase-Glo ATP luminescence, 3 h; in the data active means inhibition above about 15%;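 further: 0% = DMSO vehicle and 100% = wells lacking enzyme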
Wee1 stabilizer: Wee1 degradation inhibitors, primary screen, cell-based, HeLa, Wee1K328M-luciferase, luminescence. Wee1-like protein kinase (Homo sapiens), P30291. HeLa Luc-Wee1K328M stability; 100% = proteasome inhibitor MG132 effect. reporter increase, % at 5 µM. hit rate 1.2% among 220,000;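 active means activation above the mean of all tested compounds plus 3 SD, set per screening run, cut at about 8.8% in these data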;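 further: cells exposed to compound for 20 h before luminescence read; 0% = DMSO alone and 100% = MG132 at 30 µM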
An asterisk follows results filed as active. In the library only some 2.7% were active in any assay of this set; here they are far more common.

Screening O=C(/C=C/c1ccccc1[N+](=O)[O-])N1CCCCC1 returned zVAD death inh 0, RBBP9 inh -8, PfM18AAP inh -8, TNF necrop inh 0, p97 ATPase inh -2 and Wee1 stabilizer 9.1*.
For CCc1ccc(/C=C/C(=O)c2cc(Br)ccc(=O)c2O)cc1 the results were zVAD death inh -1, RBBP9 inh -8, PfM18AAP inh 60*, TNF necrop inh -8, p97 ATPase inh 4 and Wee1 stabilizer 0.
Screening COCCN(C(=S)Nc1ccc(C)cc1)C(C)c1cccnc1 (centres undefined) returned zVAD death inh 0, RBBP9 inh 1, PfM18AAP inh -4, TNF necrop inh 0, p97 ATPase inh 3 and Wee1 stabilizer 3.
Screening O=C(COc1ccc(CO)cc1)Nc1ccc(F)cc1 returned zVAD death inh 0, RBBP9 inh -6, PfM18AAP inh -1, TNF necrop inh 0, p97 ATPase inh 4 and Wee1 stabilizer 3.
For CN(C)c1nc(Oc2ccc(C(=O)OCC(=O)Nc3ccccc3)cc2)nc(N(C)C)n1 the results were zVAD death inh -1, RBBP9 inh -8, PfM18AAP inh -1, TNF necrop inh 1, p97 ATPase inh -5 and Wee1 stabilizer 9.1*.
For COC(=O)c1ccccc1NC(=O)NCc1ccncc1 the results were zVAD death inh 1, RBBP9 inh 2, PfM18AAP inh -2, TNF necrop inh 0, p97 ATPase inh 3 and Wee1 stabilizer 0.
For Cc1cccc(Oc2coc3cc(OC(=O)c4cccs4)ccc3c2=O)c1 the results were zVAD death inh 0, RBBP9 inh -9, PfM18AAP inh -8, TNF necrop inh -3, p97 ATPase inh 1 and Wee1 stabilizer 11*.
`CCOc1ccccc1/C=N/Nc1ccc(Cl)nn1` gave PfM18AAP inh 7.
Screening Cc1ccc(NC(=O)COC(=O)/C(=C/c2cccs2)c2cccs2)cc1S(=O)(=O)N(C)C returned zVAD death inh 1, RBBP9 inh -30, PfM18AAP inh -1, TNF necrop inh -3, p97 ATPase inh 3 and Wee1 stabilizer 3.
`CC(=O)Nc1ccc(S(=O)(=O)NC2CCS(=O)(=O)C2)cc1Cl` (centres undefined) gave zVAD death inh 0, RBBP9 inh -6, PfM18AAP inh 2, TNF necrop inh 0, p97 ATPase inh 3 and Wee1 stabilizer -4.
`CNc1nc(-c2c[nH]c3ccccc23)cs1` gave zVAD death inh 1, RBBP9 inh -7, PfM18AAP inh 2, TNF necrop inh -5, p97 ATPase inh 6 and Wee1 stabilizer 1.
`COc1cccc(-c2cn(-c3cccc(C(F)(F)F)c3)c(=S)[nH]2)c1` gave PfM18AAP inh 22.
`CN(C)c1ccc(NC(=O)C2C3C=CC(C3)C2C(=O)O)cc1` (centres undefined) gave PfM18AAP inh 55*.
Screening CC(=O)c1ccc(NC(=O)COC(=O)c2nc(Cl)ccc2Cl)cc1 returned zVAD death inh 1, RBBP9 inh -9, PfM18AAP inh 1, TNF necrop inh -1, p97 ATPase inh 3 and Wee1 stabilizer -4.
`CCc1ccc2[nH]c(=O)c(C(c3nnnn3CCOC)N3CCN(c4ccc(F)cc4)CC3)cc2c1` (centres undefined) gave zVAD death inh 0, RBBP9 inh -7, PfM18AAP inh -3, TNF necrop inh -4, p97 ATPase inh 0 and Wee1 stabilizer 0.
Screening COc1ccccc1/C=C/C(=O)c1cc(Br)ccc1OC(=O)c1ccco1 returned zVAD death inh 0, RBBP9 inh -7, PfM18AAP inh 3, TNF necrop inh -16, p97 ATPase inh -1 and Wee1 stabilizer 13*.
For CCn1cc(C(=O)OCC(=O)c2ccc(Cl)cc2)c(=O)c2ccc(C)nc21 the results were zVAD death inh 6, RBBP9 inh -7, PfM18AAP inh -3, TNF necrop inh 0, p97 ATPase inh 0 and Wee1 stabilizer -1.
For CCN(C(=O)CSc1nc2cc(S(=O)(=O)N(CC)CC)ccc2o1)C1CCS(=O)(=O)C1 (centres undefined) the results were PfM18AAP inh 28*.
`Cc1ccsc1C(=O)OCC(=O)N1CCc2ccccc2C1` gave zVAD death inh 1, RBBP9 inh -3, PfM18AAP inh 7, TNF necrop inh 1, p97 ATPase inh 3 and Wee1 stabilizer -1.
`N#Cc1ccsc1NC(=O)CN1CCN(c2ccc(O)cc2)CC1` gave zVAD death inh 0, RBBP9 inh 2, PfM18AAP inh 30*, TNF necrop inh -2, p97 ATPase inh 7 and Wee1 stabilizer -3.
O=C(Nc1nc2ccc(S(=O)(=O)N3CCOCC3)cc2s1)c1cccs1 was read as zVAD death inh 1, RBBP9 inh -7, PfM18AAP inh 2, TNF necrop inh 0, p97 ATPase inh 3 and Wee1 stabilizer 10*.
For COc1ccc(C(C#N)=C2C=CC(=NO)C=C2)cc1 the results were zVAD death inh 3, RBBP9 inh -14, PfM18AAP inh 29*, TNF necrop inh -11, p97 ATPase inh 5 and Wee1 stabilizer 0.
`CC1CC(=O)N(CC(=O)NC2CCCCC2)c2ccccc2S1` (centres undefined) gave PfM18AAP inh 7.
`O=C1CSC(=S)N1c1cccc(Br)c1` gave PfM18AAP inh 30*.
COc1ccc(C2CC(=O)N3CN(Cc4ccco4)CSC3=C2C#N)cc1 (centres undefined) was read as zVAD death inh 0, RBBP9 inh -3, PfM18AAP inh 30*, TNF necrop inh -1, p97 ATPase inh -5 and Wee1 stabilizer 2.
Screening O=C(NCCCO)c1ccc2nc(-c3ccco3)c(-c3ccco3)nc2c1 returned zVAD death inh 4, RBBP9 inh 9, PfM18AAP inh 29*, TNF necrop inh -2, p97 ATPase inh 8 and Wee1 stabilizer 4.
S=c1[nH]nc(-c2ccco2)n1/N=C/c1ccccn1 was read as zVAD death inh 0, RBBP9 inh 1, PfM18AAP inh 20, TNF necrop inh -1, p97 ATPase inh 2 and Wee1 stabilizer 1.
`Cc1ccc(NC(=O)Nc2ccc(Cl)c(Cl)c2)nc1` gave PfM18AAP inh -7.
For CC(C)C1Nc2ccc(C(=O)NCc3ccco3)cc2NC1=O (centres undefined) the results were PfM18AAP inh 30*.
CC(=O)Nc1ccccc1C(=O)C(=O)Nc1ccc(C)c(C)c1 was read as zVAD death inh 1, RBBP9 inh -4, PfM18AAP inh -3, TNF necrop inh 1, p97 ATPase inh -4 and Wee1 stabilizer 7.
`O=C(COc1ccc(Cl)cc1Cl)N1CCN(C(=O)c2ccco2)CC1` gave PfM18AAP inh 3.
Screening CCCCN1C2CCCC1CC(NC(=O)c1cccc(Cl)c1)C2 (centres undefined) returned PfM18AAP inh 5.
